Data: ChEMBL document CHEMBL1275556, “High prevalence of plasmid-mediated quinolone resistance genes qnr and aac(6')-Ib-cr in clinical isolates of Enterobacteriaceae from nine teaching hospitals in China” (2008)
In brackets after ≈: the same amount, converted by molar mass.

Assays:
[1] = tested on: Enterobacter cloacae; experiment: Antimicrobial activity against aac(6')-Ib-cr-negative Enterobacter cloacae WH42 harboring wild-type GyrA, ParC, GyrB and qnrA genes by agar dilution method; type: functional
[2] = tested on: Klebsiella pneumoniae; experiment: Antimicrobial activity against aac(6')-Ib-cr-positive Klebsiella pneumoniae SY26 harboring GyrA S83I, ParC S80I mutant, wild-type GyrB and qnrB genes by agar dilution method; type: functional
In short: (§1)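 MICs were determined on clinical isolates by CLSI agar dilution (M7-A7) and interpreted against CLSI M100-S17 breakpoints.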

[3] = tested on: Klebsiella pneumoniae; experiment: Antimicrobial activity against aac(6')-Ib-cr-positive Klebsiella pneumoniae JN132T harboring qnrB gene by agar dilution method; type: functional
In short: (§2)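 Transconjugants were made by conjugating a qnr/aac(6')-Ib-cr donor with azide-resistant E. coli J53. Selection used Trypticase soy agar with sodium azide 150 µg/ml and sulfamethoxazole 180 µg/ml. […] MICs were read by CLSI agar dilution (M7-A7) and interpreted per M100-S17.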

[4] = tested on: Citrobacter freundii; experiment: Antimicrobial activity against aac(6')-Ib-cr-positive Citrobacter freundii JN1T by agar dilution method; type: functional
In short: (§3)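 MICs were determined by the CLSI agar dilution method (M7-A7) and interpreted against CLSI M100-S17 breakpoints.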

[5] = tested on: Enterobacter cloacae; experiment: Antimicrobial activity against aac(6')-Ib-cr-negative Enterobacter cloacae WH42T harboring qnrA gene by agar dilution method; type: functional
[6] = tested on: Klebsiella pneumoniae; experiment: Antimicrobial activity against aac(6')-Ib-cr-positive Klebsiella pneumoniae SY26T harboring wild-type GyrA, ParC, GyrB and qnrB genes by agar dilution method; type: functional
In short: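 Transconjugants were made by conjugating a qnr/aac(6')-Ib-cr donor with azide-resistant E. coli J53. MICs were read by CLSI agar dilution (M7-A7) and interpreted per M100-S17.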

[7] = tested on: Enterobacter cloacae; experiment: Antimicrobial activity against aac(6')-Ib-cr-negative Enterobacter cloacae GZ47T harboring qnrB gene by agar dilution method; type: functional
[8] = tested on: Escherichia coli; experiment: Antimicrobial activity against aac(6')-Ib-cr-positive Escherichia coli FJ3 harboring GyrA S83L, ParC S80R mutant, wild-type GyrB and qnrB genes by agar dilution method; type: functional; in short: as §3
[9] = tested on: Enterobacter cloacae; experiment: Antimicrobial activity against aac(6')-Ib-cr-positive Enterobacter cloacae FJ63T harboring qnrS gene by agar dilution method; type: functional
[10] = tested on: Citrobacter freundii; experiment: Antimicrobial activity against aac(6')-Ib-cr-positive Citrobacter freundii PU55 harboring GyrA T83I, ParC S80I mutant, wild-type GyrB, qnrA genes by agar dilution method; type: functional; in short: as §3
[11] = tested on: Citrobacter freundii; experiment: Antimicrobial activity against aac(6')-Ib-cr-positive Citrobacter freundii JN1 harboring GyrA T83I, ParC S80I mutant, wild-type GyrB and qnrA genes by agar dilution method; type: functional; in short: as §3
[12] = tested on: Citrobacter freundii; experiment: Antimicrobial activity against aac(6')-Ib-cr-negative Citrobacter freundii JN64T harboring qnrA gene by agar dilution method; type: functional; in short: as §3
[13] = tested on: Enterobacter cloacae; experiment: Antimicrobial activity against aac(6')-Ib-cr-positive Enterobacter cloacae FJ63 harboring GyrA S83I, GyrA D87A, ParC S80I mutant, wild-type GyrB and qnrS genes by agar dilution method; type: functional
[14] = tested on: Klebsiella pneumoniae; experiment: Antimicrobial activity against aac(6')-Ib-cr-positive Klebsiella pneumoniae WH99 harboring wild-type GyrA, ParC, GyrB and qnrB genes by agar dilution method; type: functional; in short: as §1
[15] = tested on: Enterobacter cloacae; experiment: Antimicrobial activity against aac(6')-Ib-cr-negative Enterobacter cloacae FJ61T harboring qnrS gene by agar dilution method; type: functional
[16] = tested on: Klebsiella pneumoniae; experiment: Antimicrobial activity against aac(6')-Ib-cr-positive Klebsiella pneumoniae GZ40 harboring GyrA S83I, ParC S80I mutant, wild-type GyrB and qnrB genes by agar dilution method; type: functional; in short: as §3
[17] = tested on: Citrobacter freundii; experiment: Antimicrobial activity against aac(6')-Ib-cr-positive Citrobacter freundii TJ15T harboring wild-type GyrA, ParC, GyrB genes by agar dilution method; type: functional; in short: as §3
[18] = tested on: Klebsiella pneumoniae; experiment: Antimicrobial activity against aac(6')-Ib-cr-positive Klebsiella pneumoniae JN132 harboring GyrA S83I, ParC S80I mutant, wild-type GyrB and qnrB genes by agar dilution method; type: functional; in short: as §1
[19] = tested on: Klebsiella pneumoniae; experiment: Antimicrobial activity against aac(6')-Ib-cr-positive Klebsiella pneumoniae GZ40T harboring qnrB gene by agar dilution method
[20] = tested on: Escherichia coli; experiment: Antimicrobial activity against aac(6')-Ib-cr-negative Escherichia coli PU12 harboring GyrA S83L mutant, wild-type GyrB, ParC and qnrS genes by agar dilution method; type: functional; in short: as §3
[21] = tested on: Enterobacter cloacae; experiment: Antimicrobial activity against aac(6')-Ib-cr-negative Enterobacter cloacae SH39T harboring qnrA gene by agar dilution method; type: functional
[22] = tested on: Enterobacter cloacae; experiment: Antimicrobial activity against aac(6')-Ib-cr-negative Enterobacter cloacae FJ67T harboring qnrS gene by agar dilution method; type: functional
[23] = tested on: Citrobacter freundii; experiment: Antimicrobial activity against aac(6')-Ib-cr-positive Citrobacter freundii JS33T harboring qnrA gene by agar dilution method; type: functional; in short: as §3
[24] = tested on: Enterobacter cloacae; experiment: Antimicrobial activity against aac(6')-Ib-cr-negative Enterobacter cloacae SH39 harboring GyrA S83I, ParC S80I mutant, wild-type GyrB and qnrA genes by agar dilution method; type: functional
[25] = tested on: Citrobacter freundii; experiment: Antimicrobial activity against aac(6')-Ib-cr-positive Citrobacter freundii PU55T harboring wild-type GyrA, ParC, GyrB and qnrA genes by agar dilution method
[26] = tested on: Enterobacter cloacae; experiment: Antimicrobial activity against aac(6')-Ib-cr-negative Enterobacter cloacae GZ51T harboring qnrA gene by agar dilution method; type: functional
[27] = tested on: Enterobacter cloacae; experiment: Antimicrobial activity against aac(6')-Ib-cr-negative Enterobacter cloacae FJ67 harboring […] and qnrS genes by agar dilution method; type: functional
[28] = tested on: Citrobacter freundii; experiment: Antimicrobial activity against aac(6')-Ib-cr-negative Citrobacter freundii JN64 harboring GyrA T83I, wild-type ParC, GyrB and qnrA genes by agar dilution method; type: functional; in short: as §3
[29] = tested on: Klebsiella pneumoniae; experiment: Antimicrobial activity against aac(6')-Ib-cr-positive Klebsiella pneumoniae JN41 harboring GyrA S83I, ParC S80I mutant, wild-type GyrB and qnrB genes by agar dilution method; type: functional; in short: as §1
[30] = tested on: Citrobacter freundii; experiment: Antimicrobial activity against aac(6')-Ib-cr-positive Citrobacter freundii JS33 harboring GyrA T83I mutant, wild-type ParC, GyrB, qnrA and qnrB genes by agar dilution method; type: functional; in short: as §3
[31] = tested on: Klebsiella pneumoniae; experiment: Antimicrobial activity against aac(6')-Ib-cr-negative Klebsiella pneumoniae SY22 harboring GyrA S83I, ParC S80I mutant, wild-type GyrB and qnrS genes by agar dilution method; type: functional; in short: as §3
[32] = tested on: Klebsiella pneumoniae; experiment: Antimicrobial activity against aac(6')-Ib-cr-positive Klebsiella pneumoniae JN41T harboring qnrB gene by agar dilution method; type: functional; in short: as §2
[33] = tested on: Enterobacter cloacae; experiment: Antimicrobial activity against aac(6')-Ib-cr-negative Enterobacter cloacae FJ61 harboring GyrA S83I, GyrA D87A, ParC S80I mutant, wild-type GyrB and qnrS genes by agar dilution method; type: functional
[34] = tested on: Enterobacter cloacae; experiment: Antimicrobial activity against aac(6')-Ib-cr-negative Enterobacter cloacae GZ51 harboring qnrA gene by agar dilution method; type: functional
[35] = tested on: Escherichia coli; experiment: Antimicrobial activity against aac(6')-Ib-cr-positive Escherichia coli FJ3T harboring wild-type GyrA, ParC, GyrB and qnrB genes by agar dilution method
[36] = tested on: Klebsiella pneumoniae; experiment: Antimicrobial activity against aac(6')-Ib-cr-negative Klebsiella pneumoniae SY22T harboring qnrS gene by agar dilution method; type: functional; in short: as §3
[37] = tested on: Klebsiella pneumoniae; experiment: Antimicrobial activity against aac(6')-Ib-cr-positive Klebsiella pneumoniae WH99T harboring qnrB gene by agar dilution method; type: functional; in short: as §2
[38] = tested on: Escherichia coli; experiment: Antimicrobial activity against Escherichia coli J53 harboring wild-type GyrA, ParC, GyrB genes by agar dilution method
[39] = tested on: Citrobacter freundii; experiment: Antimicrobial activity against aac(6')-Ib-cr-positive Citrobacter freundii TJ15 harboring GyrA T83I, ParC S80I mutant, wild-type GyrB, qnrB genes by agar dilution method; type: functional; in short: as §3
[40] = tested on: Enterobacter cloacae; experiment: Antimicrobial activity against aac(6')-Ib-cr-negative Enterobacter cloacae GZ47 harboring qnrB and qnrS genes by agar dilution method; type: functional
[41] = tested on: Escherichia coli; experiment: Antimicrobial activity against aac(6')-Ib-cr-negative Escherichia coli PU12T harboring wild-type GyrA, GyrB, ParC and qnrS genes by agar dilution method; type: functional; in short: as §3

## C[C@@H](O)[C@H]1C(=O)N2C(C(=O)O)=C(S[C@@H]3CN[C@H](C(=O)N(C)C)C3)[C@H](C)[C@H]12 [MEROPENEM]
[1]
  MIC: 0.125 µg/mL (≈ 0.326 µM)
[2]
  MIC: 0.125 µg/mL (≈ 0.326 µM)
[3]
  MIC: 0.032 µg/mL (≈ 0.0834 µM)
[4]
  MIC: 0.016 µg/mL (≈ 0.0417 µM)
[5]
  MIC: 0.016 µg/mL (≈ 0.0417 µM)
[6]
  MIC: 0.016 µg/mL (≈ 0.0417 µM)
[7]
  MIC: 0.016 µg/mL (≈ 0.0417 µM)
[8]
  MIC: 0.032 µg/mL (≈ 0.0834 µM)
[9]
  MIC: 0.064 µg/mL (≈ 0.167 µM)
[10]
  MIC: 0.25 µg/mL (≈ 0.652 µM)
[11]
  MIC: 0.125 µg/mL (≈ 0.326 µM)
[12]
  MIC: 0.016 µg/mL (≈ 0.0417 µM)
[13]
  MIC: 1 µg/mL (≈ 2.61 µM)
[14]
  MIC: 0.032 µg/mL (≈ 0.0834 µM)
[15]
  MIC: 0.016 µg/mL (≈ 0.0417 µM)
[16]
  MIC: 0.125 µg/mL (≈ 0.326 µM)
[17]
  MIC: 0.016 µg/mL (≈ 0.0417 µM)
[18]
  MIC: 0.032 µg/mL (≈ 0.0834 µM)
[19]
  MIC: 0.016 µg/mL (≈ 0.0417 µM)
[20]
  MIC: 0.016 µg/mL (≈ 0.0417 µM)
[21]
  MIC: 0.016 µg/mL (≈ 0.0417 µM)
[22]
  MIC: 0.032 µg/mL (≈ 0.0834 µM)
[23]
  MIC: 0.032 µg/mL (≈ 0.0834 µM)
[24]
  MIC: 0.125 µg/mL (≈ 0.326 µM)
[25]
  MIC: 0.016 µg/mL (≈ 0.0417 µM)
[26]
  MIC: 0.016 µg/mL (≈ 0.0417 µM)
[27]
  MIC: 0.032 µg/mL (≈ 0.0834 µM)
[28]
  MIC: 0.25 µg/mL (≈ 0.652 µM)
[29]
  MIC: 0.032 µg/mL (≈ 0.0834 µM)
[30]
  MIC: 0.125 µg/mL (≈ 0.326 µM)
[31]
  MIC: 0.016 µg/mL (≈ 0.0417 µM)
[32]
  MIC: 0.016 µg/mL (≈ 0.0417 µM)
[33]
  MIC: 0.25 µg/mL (≈ 0.652 µM)
[34]
  MIC: 0.064 µg/mL (≈ 0.167 µM)
[35]
  MIC: 0.032 µg/mL (≈ 0.0834 µM)
[36]
  MIC: 0.016 µg/mL (≈ 0.0417 µM)
[37]
  MIC: 0.016 µg/mL (≈ 0.0417 µM)
[38]
  MIC: 0.016 µg/mL (≈ 0.0417 µM)
[39]
  MIC: 0.032 µg/mL (≈ 0.0834 µM)
[40]
  MIC: 0.032 µg/mL (≈ 0.0834 µM)
[41]
  MIC: 0.016 µg/mL (≈ 0.0417 µM)
